Values after ≈ are worked out from the molar mass of the structure shown.
Legend:
Format in all cases: functional
[1] = test system: Staphylococcus aureus; assay: Antimicrobial activity against Staphylococcus aureus 375 ATCC 3538p after 18 hrs by broth dilution method; conditions: Staphylococcus aureus, 375, 18 h
Summary of the method: (§1)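 MIC by broth dilution per NCCLS recommendations in Mueller-Hinton II medium. Inoculum 5 × 10^5 cfu/mL, antibiotic concentrations 128-0.0625 µg/mL. Microtiter plates incubated 18 h at 35 °C in ambient air. MIC read at end of incubation.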

[2] = test system: Staphylococcus aureus; assay: Antimicrobial activity against methicillin-resistant Staphylococcus aureus 310 SSC8224 after 18 hrs by broth dilution method; conditions: Staphylococcus aureus, 310, 18 h
Summary of the method: (§2)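 MIC by broth dilution following NCCLS recommendations, Mueller-Hinton II medium; inoculum 5 × 10^5 cfu/mL; antibiotic range 128-0.0625 µg/mL; microtiter plates incubated 18 h at 35 °C in ambient air; MIC read after incubation.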

[3] = test system: Enterococcus faecium; assay: Antimicrobial activity against vancomycin-resistant Enterococcus faecium 379 NC12204 after 18 hrs by broth dilution method; conditions: Enterococcus faecium, 379, 18 h; summary of the method: as §2
[4] = test system: Enterococcus faecium; assay: Antimicrobial activity against Enterococcus faecium 436 ID3151 after 18 hrs by broth dilution method; conditions: Enterococcus faecium, 436, 18 h; summary of the method: as §1
[5] = test system: Escherichia coli; assay: Antimicrobial activity against Escherichia coli 389 GC4560 expressing imp after 18 hrs by broth dilution method; conditions: Escherichia coli, 389, 18 h; summary of the method: as §1
[6] = test system: Escherichia coli; assay: Antimicrobial activity against Escherichia coli 442 GC4559 after 18 hrs by broth dilution method; conditions: Escherichia coli, 442, 18 h; summary of the method: as §1
[7] = test system: Candida albicans; assay: Antimicrobial activity against Candida albicans 54 CA300 after 18 hrs by broth dilution method; conditions: Candida albicans, 54, 18 h; summary of the method: as §1

SMILES	MIC [1] [µg/mL]	MIC [2] [µg/mL]	MIC [3] [µg/mL]	MIC [4] [µg/mL]	MIC [5] [µg/mL]	MIC [6] [µg/mL]	MIC [7] [µg/mL]
CC(C)=CCC/C(C)=C/CC/C(C)=C/CN1C(=O)c2cccc(O)c2Nc2c(O)cc(O)cc21 [DIAZEPINOMICIN]	16 (≈ 34.6 µM)	8 (≈ 17.3 µM)	32 (≈ 69.2 µM)	64 (≈ 138 µM)	> 128	> 128	> 128
CC(C)=CCC/C(C)=C/CC/C(C)=C/CN1C(=O)c2ccc(F)c(O)c2Nc2c(O)cc(O)cc21	32 (≈ 66.6 µM)	16 (≈ 33.3 µM)	32 (≈ 66.6 µM)	32 (≈ 66.6 µM)	> 128	> 128	> 128
CC(C)=CCC/C(C)=C/CC/C(C)=C/CN1C(=O)c2cc(F)cc(O)c2Nc2c(O)cc(O)cc21	16 (≈ 33.3 µM)	8 (≈ 16.6 µM)	16 (≈ 33.3 µM)	32 (≈ 66.6 µM)	> 128	> 128	> 128

— ChEMBL document CHEMBL1152322, “Evaluating indole-related derivatives as precursors in the directed biosynthesis of diazepinomicin analogues” (2009)
